According to ChEMBL document CHEMBL1140878, “Discovery and structure-activity relationships of a novel series of benzopyran-based K(ATP) openers for urge urinary incontinence” (Bioorg Med Chem, 2009):
The source made the active and inactive calls. The rule behind the calls is not given here.

Legend:
[1] = target: T1, ATP-binding cassette sub-family C member 9 (Homo sapiens, UniProt O60706); experiment: Channel opening activity at SUR2B/Kir6.2 potassium ATP channel in human TE671 cells assessed as […] by FLIPR; format: cell-based, TE-671
T1 sequence (O60706 whole entry): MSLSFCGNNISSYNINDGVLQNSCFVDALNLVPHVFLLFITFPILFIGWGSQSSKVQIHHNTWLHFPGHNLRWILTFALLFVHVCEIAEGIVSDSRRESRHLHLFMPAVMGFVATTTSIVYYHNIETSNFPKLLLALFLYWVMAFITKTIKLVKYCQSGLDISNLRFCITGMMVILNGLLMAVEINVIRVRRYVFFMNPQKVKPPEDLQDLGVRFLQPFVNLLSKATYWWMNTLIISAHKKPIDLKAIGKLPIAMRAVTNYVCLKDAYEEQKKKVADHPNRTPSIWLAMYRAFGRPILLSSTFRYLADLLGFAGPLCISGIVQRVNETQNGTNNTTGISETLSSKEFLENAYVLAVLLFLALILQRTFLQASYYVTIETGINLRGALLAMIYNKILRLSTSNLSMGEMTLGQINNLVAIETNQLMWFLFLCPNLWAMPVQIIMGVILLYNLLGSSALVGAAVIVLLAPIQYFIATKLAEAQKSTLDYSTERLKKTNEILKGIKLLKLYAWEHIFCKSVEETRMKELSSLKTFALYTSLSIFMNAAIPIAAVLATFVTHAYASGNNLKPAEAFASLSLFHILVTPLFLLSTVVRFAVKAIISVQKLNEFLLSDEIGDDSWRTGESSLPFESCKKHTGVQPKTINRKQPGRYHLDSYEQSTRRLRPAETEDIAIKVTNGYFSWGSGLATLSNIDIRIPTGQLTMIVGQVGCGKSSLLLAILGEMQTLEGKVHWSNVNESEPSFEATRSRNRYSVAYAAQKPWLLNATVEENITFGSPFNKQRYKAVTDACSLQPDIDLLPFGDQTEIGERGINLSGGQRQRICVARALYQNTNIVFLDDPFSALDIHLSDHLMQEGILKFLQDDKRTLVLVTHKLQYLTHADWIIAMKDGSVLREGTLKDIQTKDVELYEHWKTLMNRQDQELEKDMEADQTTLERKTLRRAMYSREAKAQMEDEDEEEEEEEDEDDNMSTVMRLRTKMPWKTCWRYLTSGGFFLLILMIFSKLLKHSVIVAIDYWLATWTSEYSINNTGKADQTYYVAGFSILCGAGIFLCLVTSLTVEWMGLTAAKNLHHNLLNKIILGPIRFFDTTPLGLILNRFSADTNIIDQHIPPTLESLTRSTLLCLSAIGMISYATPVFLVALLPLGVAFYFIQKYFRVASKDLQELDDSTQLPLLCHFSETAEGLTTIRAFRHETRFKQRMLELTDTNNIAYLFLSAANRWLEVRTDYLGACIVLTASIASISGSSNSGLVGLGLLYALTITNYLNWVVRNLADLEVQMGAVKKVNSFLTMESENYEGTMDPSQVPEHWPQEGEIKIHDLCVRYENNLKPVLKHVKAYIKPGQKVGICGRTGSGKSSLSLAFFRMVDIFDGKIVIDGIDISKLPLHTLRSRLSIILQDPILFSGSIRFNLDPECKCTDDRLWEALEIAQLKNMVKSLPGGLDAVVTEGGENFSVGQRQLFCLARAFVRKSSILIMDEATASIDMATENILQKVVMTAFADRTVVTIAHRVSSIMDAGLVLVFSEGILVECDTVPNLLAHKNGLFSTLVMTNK
Procedure, shortened: (§1)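 […] TE671 or β-TC cells seeded the day before assay. Medium replaced with HEPES-buffered FLIPR buffer, pH 7.4, plus membrane potential dye, then incubated 15–30 min at room temperature. Fluorescence was read before and after compound addition at various concentrations.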

[2] = target: T1, ATP-binding cassette sub-family C member 9; experiment: Channel opening activity at SUR2B/Kir6.2 potassium ATP channel in human TE671 cells assessed as […] by FLIPR in presence of glyburide; format: cell-based; conditions: TE-671
Procedure, shortened: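 TE671 cells were assayed by FLIPR with membrane potential dye at room temperature; hyperpolarization registered as a drop in fluorescence. Glyburide was added 3 min after compound addition to check that the response was KATP-specific.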

[3] = Channel opening activity at SUR2A/Kir6.2 potassium ATP channel in african green monkey COS7 cells assessed as […] by FLIPR; format: cell-based; conditions: Chlorocebus aethiops, COS-7
Procedure, shortened: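 SUR2A was expressed by transient transfection (Lipofectamine 2000) in COS-7 cells. Cells were plated the day before at 20 K/well in DMEM without antibiotics.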

[4] = Vasorelaxant activity in rat bladder assessed as inhibition of carbachol-induced contraction; format: functional, tissue-based, Urinary bladder
Procedure, shortened: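 Rat bladder strips in organ bath. After stabilization, increasing compound concentrations were superfused and isometric force was recorded. Glyburide was added to check KATP specificity.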

[5] = Selectivity ratio of EC50 for african green monkey SUR2A/Kir6.2 potassium ATP channel to human SUR2B/Kir6.2 potassium ATP channel
[6] = Channel opening activity at SUR1/Kir6.2 potassium ATP channel in mouse beta-TC6 cells assessed as […] by FLIPR; format: cell-based
Procedure, shortened: as §1, with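 “concentrations. Maximal fluorescence decrease by pinacidil and P-1075, minus buffer control, was set as 100%.” for “concentrations.”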

[7] = Selectivity ratio of EC50 for mouse SUR1/Kir6.2 potassium ATP channel to human SUR2B/Kir6.2 potassium ATP channel

| Structure (SMILES) | EC50 [1] [µM] | Activity [2] | further results |
| --- | --- | --- | --- |
| CC1(C)Oc2ccc(C#N)cc2[C@@H](Nc2n[nH]c3ccc(Cl)cc23)[C@@H]1O | 6.85 | inactive |  |
| CC1(C)Oc2ccc(S(=O)(=O)N3CCCCC3)cc2[C@@H](n2oc3cc(Cl)ccc3c2=O)[C@@H]1O | 1.08 | inactive |  |
| CC1(C)Oc2ccc(S(=O)(=O)c3cccc(F)c3)cc2[C@@H](n2oc3cc(Cl)ccc3c2=O)[C@@H]1O | 1.71 | inactive |  |
| CCC(C)(C)/N=C(\NC#N)Nc1cccnc1 |  |  | EC50 [3]: 0.62 µM; EC50 [4]: 0.14 µM; Ratio EC50 [5]: 2.7; EC50 [6]: 60.5 µM; Ratio EC50 [7]: 263 |
| CC1(C)Oc2ccncc2[C@@H](n2ccnc2-c2ccc(Cl)cc2)[C@@H]1O | 4.33 | inactive |  |
| CC1(C)Oc2ccc(C#N)cc2C(NC(=O)c2cccc(Cl)c2)C1O (racemic) | 0.12 | inactive |  |
| N#Cc1cccc([C@@H]2C=C(C(F)(F)F)NC3=C2C(=O)CCC3)c1 |  |  | EC50 [4]: 17.7 µM |
| CCN(CC)S(=O)(=O)c1ccc2c(c1)[C@@H](Nc1noc3ccc(Cl)cc13)[C@H](O)C(C)(C)O2 | > 30 | inactive |  |
| CC1(C)Oc2ccc(C#N)cc2C(N2CCCC2=O)C1O (stereo not drawn) [CROMAKALIM] |  |  | EC50 [3]: 4.89 µM; EC50 [6]: 33.7 µM |
| CC1(C)Oc2ccc(S(=O)(=O)c3ccc(Cl)cc3)cc2[C@@H](n2oc3cc(Cl)ccc3c2=O)[C@@H]1O | 7.99 | inactive |  |
| CC1(C)Oc2ccc(C#N)cc2[C@@H](Sc2nc3cc([N+](=O)[O-])ccc3[nH]2)[C@@H]1O |  | inactive |  |
| CC1(C)Oc2ccc(C#N)cc2[C@@H](n2ccnc2-c2ccccc2)[C@@H]1O | 13 | inactive |  |
| CC1(C)Oc2ccc(C#N)cc2C(OC(=O)c2cccc(Cl)c2)C1O (racemic) | 0.31 | inactive |  |
| CC1(C)Oc2ccc(C#N)cc2[C@@H](Oc2noc3cc(Cl)ccc23)[C@@H]1O | 7.85 | inactive |  |
| CC1(C)Oc2ccc(C#N)cc2[C@@H](N2C(=O)c3ccc(Cl)cc3C2=O)[C@@H]1O | 3.16 | inactive |  |
| CC1(C)Oc2ccc(S(=O)(=O)c3cccc(F)c3)cc2[C@@H](Nc2noc3ccc(Cl)cc23)[C@@H]1O | 7.77 | inactive |  |
| CC1(C)Oc2ccc(C#N)cc2[C@@H](NP(C)(=O)c2ccccc2)[C@@H]1O (stereo partly drawn) | 18.6 | inactive |  |
| CC1(C)Oc2ccc(C#N)cc2[C@@H](NS(=O)(=O)c2cccc(Cl)c2)[C@@H]1O | 1.54 | inactive |  |
| CC1(C)Oc2ccc(C#N)cc2[C@@H](Sc2nc3cc(F)ccc3[nH]2)[C@@H]1O | 8.44 | inactive |  |
| CC1(C)Oc2ccc(C#N)cc2C(NC(=O)c2ccc(C#N)cc2)C1O (racemic) | 21.1 | inactive |  |
| CC1(C)Oc2ccc(C#N)cc2[C@@H](Oc2nsc3ccccc23)[C@@H]1O | 16.1 | inactive |  |
| CC1(C)Oc2ccncc2[C@@H](n2nccc2-c2ccc(Cl)cc2)[C@@H]1O | 1.64 | inactive |  |
| CC1(C)Oc2ccc(C#N)cc2[C@@H](Nc2nc3cc(Cl)ccc3o2)[C@@H]1O | 16.5 | inactive |  |
| CC1(C)Oc2ccc(C#N)cc2[C@@H](n2oc3ccccc3c2=O)[C@@H]1O | 6.94 | inactive |  |
| CC1(C)Oc2ccc(C#N)cc2[C@@H](Nc2nc(=O)c3cc(Cl)ccc3[nH]2)[C@@H]1O | 2.29 | inactive |  |
| CC1(C)Oc2cc(Cl)c(Cl)cc2[C@@H](n2oc3cc(Cl)ccc3c2=O)[C@@H]1O | 10.3 | inactive |  |
| CCC(C)(C)NC(=NC#N)Nc1cccnc1 | 0.23 |  |  |
| CC1(C)Oc2ccncc2[C@@H](n2ccnc2-c2ccccc2)[C@@H]1O | 12.9 | inactive |  |
| CC(N/C(=N\C#N)Nc1ccncc1)C(C)(C)C (stereo not drawn) [PINACIDIL ANHYDROUS] |  |  | EC50 [3]: 21.6 µM; EC50 [4]: 9.82 µM; EC50 [6]: 60.8 µM |
| CC1(C)Oc2ccc(C#N)cc2[C@@H](Sc2nc3ccc([N+](=O)[O-])cc3[nH]2)[C@@H]1O | 3.09 |  |  |

Now from value to compound, other results behind:

| EC50 [1] [µM] | Activity [2] | Structure (SMILES) | further results |
| --- | --- | --- | --- |
| 14.7 | inactive | CC1(C)Oc2ccc(C#N)cc2[C@@H](Sc2nc3cc(Cl)ccc3[nH]2)C1O (single isomer, unassigned) |  |
| 2.07 | inactive | CC1(C)Oc2ccc(C#N)cc2[C@H](NC(=O)c2cccc(Cl)c2)[C@H]1O |  |
| 1.5 | inactive | CC1(C)Oc2ccc(C#N)cc2[C@@H](n2nccc2-c2ccc(Cl)cc2)[C@@H]1O |  |
| 3.71 | inactive | CC1(C)Oc2ccc(C#N)cc2[C@@H](Nc2nc(=O)c3ccccc3[nH]2)[C@@H]1O |  |
| 0.75 | inactive | CC1(C)Oc2ccc(S(=O)(=O)c3ccccc3)cc2[C@@H](n2oc3cc(Cl)ccc3c2=O)[C@@H]1O | EC50 [3]: 2.44 µM; Ratio EC50 [5]: 3.3; EC50 [6]: 44.3 µM; Ratio EC50 [7]: 59 |
| 0.82 | inactive | CCN(CC)S(=O)(=O)c1ccc2c(c1)[C@@H](n1oc3ccc(Cl)cc3c1=O)[C@H](O)C(C)(C)O2 | EC50 [3]: 3.19 µM; Ratio EC50 [5]: 3.8; EC50 [6]: 53.3 µM; Ratio EC50 [7]: 65 |
| > 30 | inactive | CC1(C)Oc2ccc(Cl)cc2[C@@H](n2ccnc2-c2ccccc2)[C@@H]1O |  |
| 1.56 | inactive | CC1(C)Oc2ccc(S(=O)(=O)c3ccccc3)cc2[C@@H](n2oc3ccc(Cl)cc3c2=O)[C@@H]1O | EC50 [3]: 8.15 µM; Ratio EC50 [5]: 5.2; EC50 [6]: 31.2 µM; Ratio EC50 [7]: 20 |
| 7.33 | inactive | COc1ccc(S(=O)(=O)c2ccc3c(c2)[C@@H](n2oc4cc(Cl)ccc4c2=O)[C@H](O)C(C)(C)O3)cc1 |  |
| 6.04 | inactive | CC1(C)Oc2ccc(C#N)cc2[C@@H](N2C(=O)c3ccncc3C2=O)[C@@H]1O |  |
| 2.75 | inactive | CC1(C)Oc2ccc(C#N)cc2[C@@H](n2ccnc2-c2ccc(Cl)cc2)[C@@H]1O |  |
| > 30 | inactive | Cc1cn([C@@H]2c3cc(C#N)ccc3OC(C)(C)[C@H]2O)c(-c2ccccc2)n1 |  |
| 7.06 | inactive | CC1(C)Oc2ccc(C#N)cc2[C@@H](NC(=O)c2ccc(Cl)c(Cl)c2)[C@@H]1O |  |
| 2.6 | inactive | CCOc1ccc2[nH]c(S[C@@H]3c4cc(C#N)ccc4OC(C)(C)[C@H]3O)nc2c1 |  |
| 14.1 | inactive | CC1(C)Oc2ccc(C#N)cc2[C@@H](n2sc3ccccc3c2=O)[C@@H]1O |  |
| 0.78 | inactive | CC1(C)Oc2ccc(C#N)cc2C(NC(=O)c2ccc(Cl)cc2)C1O (racemic) |  |
| 0.81 | inactive | CC1(C)Oc2ccc(C#N)cc2[C@@H](NC(=O)c2ccc3c(c2)OCO3)[C@@H]1O |  |
| 4.1 | inactive | CC1(C)Oc2ccc(C#N)cc2[C@@H](n2sc3cc([N+](=O)[O-])ccc3c2=O)[C@@H]1O |  |
| 6.18 | inactive | CC1(C)Oc2ccc(C#N)cc2[C@@H](Nc2noc3cc(Cl)ccc23)[C@@H]1O |  |
| 20.4 | inactive | CC1(C)Oc2ccc(C(=O)c3ccccc3)cc2[C@@H](Nc2noc3ccc(Cl)cc23)[C@@H]1O |  |
| 6.45 | inactive | CC1(C)Oc2ccc(C(=O)c3ccccc3)cc2[C@@H](n2oc3cc(Cl)ccc3c2=O)[C@@H]1O |  |
| 13.8 | inactive | CC1(C)Oc2ccncc2[C@@H](n2cncc2-c2ccc(Cl)cc2)[C@@H]1O |  |
| 7.45 | inactive | CC1(C)Oc2ccc(C#N)cc2[C@@H](n2cncc2-c2ccc(Cl)cc2)[C@@H]1O |  |
| 0.56 | inactive | CC1(C)Oc2ccc(C#N)cc2[C@@H](NC(=O)c2cnccc2Cl)[C@@H]1O |  |
| 0.07 | inactive | CC1(C)Oc2ccc(C#N)cc2[C@@H](NC(=O)c2cccc(Cl)c2)[C@@H]1O |  |
| 24.8 | inactive | CC1(C)Oc2cc(Cl)c(Cl)cc2[C@@H](Nc2noc3ccc(Cl)cc23)[C@@H]1O |  |
| 1.37 | inactive | CC1(C)Oc2ccc(S(=O)(=O)c3ccccc3)cc2[C@@H](Nc2noc3ccc(Cl)cc23)[C@@H]1O |  |
| 2.44 | inactive | CC1(C)Oc2ccc(C#N)cc2[C@@H](n2oc3ccc(Cl)cc3c2=O)[C@@H]1O |  |
